# Test results reported in ChEMBL document CHEMBL4020840, “Synthesis and Biological Evaluation of Selenium-Containing 4-Anilinoquinazoline Derivatives as Novel Antimitotic Agents” (J Med Chem, 2018).
# pIC50: −log10 of the molar value. Structures can show the parent of a compound that is named as a salt. Calls of active or inactive are those of the source. No cut-off for these calls is given here.
# Columns and labels:
# Sus scrofa [1] = species: Sus scrofa; assay: (§1) Inhibition of porcine brain tubulin polymerization measured every 60 secs for 90 mins by DAPI staining based fluorescence assay
# Method in brief: (§2)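 Purified tubulin was tested in a kit assay. Final buffer: 80 mM PIPES sesquisodium (pH 6.9), 2.0 mM MgCl₂, 0.5 mM EGTA, 1 mM GTP, 10.2% glycerol. Compound (0.1–10 μM) was prewarmed at 37 °C for 1 min before tubulin was added. DAPI reporter fluorescence (ex 340 / em 410 nm) was read every 60 s for 90 min. Area under the curve gave percent inhibition versus control and the IC50.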
# Sus scrofa [2] = species: Sus scrofa; assay: Inhibition of porcine brain tubulin polymerization at 7.5 uM measured every 60 secs for 90 mins by DAPI staining based fluorescence assay relative to control; method in brief: as §2
# A549 [3] = assay: Cell cycle arrest in human A549 cells assessed as accumulation at G2/M phase up to 24 hrs by propidium iodide staining based flow cytometry; assay type: functional
# Method in brief: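 A549 seeded in six-well plates at 3 × 10⁵ cells/well and treated for 12 or 24 h; vehicle 0.01% DMSO. Cells fixed overnight in ice-cold 70% ethanol, treated with RNase A at 37 °C for 30 min, then stained with PI at 4 °C for 30 min. About 10 000 events acquired by flow cytometry at 488 nm; three experiments.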
# A549 [4] = assay: Antimigratory activity against human A549 cells assessed as suppression of wound healing at 4 nM after 24 hrs by phase contrast microscopic method; assay type: functional, cell-based
# Method in brief: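 Scratch wound assay: A549 plated at 5 × 10⁴ cells/dish and grown 24 h before scraping with a 10 μL tip. Medium then swapped to serum-free DMEM containing compound (4 nM) for 24 h. After a PBS wash, wound images taken at 0 and 24 h; at least three independent experiments.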
# A549 [5] = assay: Growth inhibition of human A549 cells after 48 hrs by MTT assay; assay type: functional, cell-based; settings: A549, 48 h
# HCT-116 = assay: Growth inhibition of human HCT116 cells after 48 hrs by MTT assay; assay type: functional, cell-based; settings: HCT-116, 48 h
# Method in brief: (§3)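 MTT assay: log-phase cells plated at 5 × 10³/well for 24 h, then exposed to a range of test concentrations for 48 h. MTT (5 mg/mL) added for 4 h, formazan dissolved in DMSO, absorbance read at 570 nm. IC50 is the concentration giving 50% growth inhibition, from dose-response curves; at least three independent experiments, mean ± SE.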
# HepG2 = assay: Growth inhibition of human HepG2 cells after 48 hrs by MTT assay; assay type: functional, cell-based; settings: HepG2, 48 h; method in brief: as §3
# MDA-MB-231 = assay: Growth inhibition of human MDA-MB-231 cells after 48 hrs by MTT assay; assay type: functional, cell-based; settings: MDA-MB-231, 48 h; method in brief: as §3
# LoVo = assay: Growth inhibition of human LoVo cells after 48 hrs by MTT assay; assay type: functional, cell-based; method in brief: as §3
# RKO = assay: Growth inhibition of human RKO cells after 48 hrs by MTT assay; assay type: functional, cell-based; method in brief: as §3
# A549/CDDP = assay: Growth inhibition of human A549/CDDP cells after 48 hrs by MTT assay; assay type: functional, cell-based; method in brief: as §3
# [6] = Growth inhibition of human HepG2/DOX cells after 48 hrs by MTT assay; assay type: functional, cell-based; method in brief: as §3
# A549 [7] = assay: Antitumor activity against human A549 cells xenografted in Balb/c mouse assessed as tumor growth inhibition at 2.5 mg/kg, ip treated once in 2 days for 10 days relative to control; assay type: functional; settings: read-out: TGI
# Method in brief: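 Male BALB/c nude mice, 5 weeks old, 18−20 g. Right flank injected sc with 0.1 mL of 1 × 10⁷ cells/mL log-phase A549 in FBS-free DMEM. At ~100 mm³, randomised into groups of 5 and dosed ip every 2 days; vehicle controls got equal volume. Tumour volume (0.5 × length × width²) and body weight recorded every 2 days.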
# [8] = Selectivity index, ratio of IC50 for human LO2 cells to IC50 for human A549 cells; assay type: functional
# Method in brief: (§4)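 MTT assay in normal cells and A549: seeding at 5 × 10³ cells/well for 24 h, 48 h compound exposure, then 5 mg/mL MTT for 4 h, DMSO solubilisation and absorbance at 570 nm. IC50 values came from dose–response curves of at least three independent experiments. Selectivity ratio = IC50 in normal cells / IC50 in A549.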
# [9] = Selectivity index, ratio of IC50 for HLF to IC50 for human A549 cells; method in brief: as §4
# MCF7 = assay: Antiproliferative activity against human MCF7 cells after 48 hrs by MTT assay; assay type: functional, cell-based; settings: MCF7, 48 h; method in brief: as §3
# HeLa = assay: Antiproliferative activity against human HeLa cells after 48 hrs by MTT assay; assay type: functional, cell-based; method in brief: as §3
# MGC-803 = assay: Antiproliferative activity against human MGC803 cells after 48 hrs by MTT assay; assay type: functional, cell-based; settings: MGC-803, 48 h; method in brief: as §3
# [10] = Resistance factor, ratio of IC50 for human A549/CDDP cells to IC50 for human A549 cells; assay type: functional
# Method in brief: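 MTT assay: log-phase cells were seeded at 5 × 10³/well for 24 h, then exposed to a concentration series for 48 h. MTT (5 mg/mL) was added for 4 h, formazan was dissolved in DMSO, and A570 was read. IC50 values came from dose–response curves of at least three independent experiments. Resistance factor = IC50 in the resistant line / IC50 in the parental sensitive line.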
# [11] = as §1; set-up: species or system Sus scrofa; method in brief: as §2
# [12] = Antiproliferative activity against HLF after 48 hrs by MTT assay; assay type: cell-based; settings: Homo sapiens; method in brief: as §3
# L02 = assay: Antiproliferative activity against human LO2 cells after 48 hrs by MTT assay; assay type: cell-based; settings: L02, 48 h; method in brief: as §3
# BJ = assay: Antiproliferative activity against human BJ cells after 48 hrs by MTT assay; assay type: cell-based; method in brief: as §3
# [13] = Selectivity index, ratio of IC50 for human BJ cells to IC50 for human A549 cells; assay type: functional; method in brief: as §4
pIC50 (A549 [5]),Structure (SMILES),pIC50 (HCT-116),pIC50 (HepG2),pIC50 (MDA-MB-231),pIC50 (LoVo),pIC50 (RKO),also measured
,C[Se]c1ccc(N(C)c2nc(C)nc3ccccc23)cc1F [listing 1 of 2 here],,,,,,inhibition (Sus scrofa [1]): Dose-dependent effect; inhibition (Sus scrofa [2]): 90.5%; Activity (A549 [3]): Dose-dependent effect; Activity (A549 [4]): Active
6.45,COc1ccc(N(C)c2nc(C)nc3ccccc23)cc1C(=O)OCC[Se]C#N,6.02,6.05,5.83,5.53,5.62,
,COc1ccc(/C=C\c2cc(OC)c(OC)c(OC)c2)cc1O [COMBRETASTATIN A4],,8.05,,,,pIC50 (A549/CDDP): 7.77; pIC50 [6]: 7.57
,Cc1nc(N(C)c2ccc([Se]C#N)cc2)c2ccccc2n1,,,,,,inhibition in vivo at 2.5 mg/kg (A549 [7]): 69.8%
,COc1ccc(N(C)c2nc(C)nc3ccccc23)cc1,,,,,,inhibition (Sus scrofa [2]): 77.6%; Activity (A549 [4]): Active
6.31,COc1ccc(N(C)c2nc(C)nc3ccccc23)cc1C(=O)OCCCCCC[Se]C#N,5.70,5.58,5.66,5.98,5.70,
5.61,COc1ccc(N(C)c2nc(C)nc3ccccc23)cc1OCCCCC[Se]C#N,6.59,5.28,5.36,5.28,5.45,
6.42,COc1ccc(N(C)c2nc(C)nc3ccccc23)cc1OCCC[Se]C#N,6.07,5.98,6.09,6.04,6.10,
5.26,COc1ccc(N(C)c2nc(C)nc3ccccc23)cc1OCCCCCC[Se]C#N,5.21,5.31,5.45,5.07,5.81,
,COc1ccc(N(C)c2nc(C)nc3ccccc23)cc1 [VERUBULIN HYDROCHLORIDE],,,,,,inhibition in vivo at 2.5 mg/kg (A549 [7]): 68.6%
8.52,COc1ccc(N(C)c2nc(C)nc3ccccc23)cc1 [VERUBULIN],8.40,8.30,8.10,8.10,8.52,Ratio IC50 [8]: 6.5; Ratio IC50 [9]: 9; pIC50 (MCF7): 7.96; pIC50 (HeLa): 8.30; pIC50 (MGC-803): 8.10; pIC50 (A549/CDDP): 8.05; pIC50 [6]: 7.96; Ratio IC50 [10]: 3; pIC50 [11]: 5.56; pIC50 [12]: 7.74; pIC50 (L02): 7.89; pIC50 (BJ): 7.82; Ratio IC50 [13]: 7.5
5.92,COc1ccc(N(C)c2nc(C)nc3ccccc23)cc1OCCCC[Se]C#N,6.29,5.19,5.87,6.05,5.87,
6.91,COc1ccc(N(C)c2nc(C)nc3ccccc23)cc1OCCN,6.70,6.46,6.17,6.38,6.46,
5.54,COc1cccc2c1C(=O)c1c(O)c3c(c(O)c1C2=O)C[C@@](O)(C(=O)CO)C[C@@H]3O[C@H]1C[C@H](N)[C@H](O)[C@H](C)O1 [DOXORUBICIN],,5.72,,,,pIC50 (A549/CDDP): 5.34; pIC50 [6]: < 5.00; Ratio IC50 [10]: 1.58
,C[Se]c1ccc(N(C)c2nc(C)nc3ccccc23)cc1,,,,,,inhibition in vivo at 2.5 mg/kg (A549 [7]): 75.7%
6.23,COc1ccc(N(C)c2nc(C)nc3ccccc23)cc1C(=O)OCCCCC[Se]C#N,6.26,6.18,6.07,6.15,6.45,
6.81,COc1ccc(N(C)c2nc(C)nc3ccccc23)cc1C(=O)OCCCC[Se]C#N,6.18,6.01,6.26,5.97,5.99,
6.60,COc1ccc(N(C)c2nc(C)nc3ccccc23)cc1C(=O)OCCC[Se]C#N,6.14,6.47,5.93,6.07,5.94,
7.89,COc1ccc(N(C)c2nc(C)nc3ccccc23)cc1OCC[Se]C#N,7.74,7.85,7.89,7.72,7.57,
6.73,COc1ccc(N(C)c2nc(C)nc3ccccc23)cc1C(=O)NCC[Se]C#N,6.50,6.75,5.90,6.25,5.93,
,C[Se]c1ccc(N(C)c2nc(C)nc3ccccc23)cc1F [listing 2 of 2 here],,,,,,inhibition in vivo at 2.5 mg/kg (A549 [7]): 77.2%

Structure (SMILES),pIC50 (A549 [5]),pIC50 (HCT-116),pIC50 (HepG2),pIC50 (MDA-MB-231),pIC50 (LoVo),pIC50 (RKO),also measured
C[Se]c1ccc(N(C)c2nc(C)nc3ccccc23)cc1C,8.70,8.52,8.22,8.15,8.05,8.10,
Cc1nc(N(C)c2ccc(OCC[Se]C#N)cc2)c2ccccc2n1,6.05,5.64,5.77,6.50,6.26,6.19,
CN(c1ccc([Se]C#N)cc1)c1nc(C2CC2)nc2ccccc12,7.92,7.21,7.39,7.54,7.96,7.29,
COc1ccc(N(C)c2nc(C)nc3ccccc23)cc1[Se]C,7.96,7.55,7.77,8.00,8.52,7.96,
C[Se]c1ccc(N(C)c2nc(C3CC3)nc3ccccc23)cc1,7.89,7.82,7.49,7.74,7.96,7.68,
[2H]C([2H])([2H])c1nc(N(C)c2ccc([Se]C)cc2)c2ccccc2n1,8.52,8.52,8.30,8.05,8.30,8.10,
Cc1nc(N(C)c2ccc([Se]C#N)c(Cl)c2)c2ccccc2n1,8.15,7.92,7.92,8.05,7.92,7.96,
COc1ccc(N(C)c2nc(C)nc3ccccc23)cc1C[Se]C#N,7.01,6.95,5.95,6.82,6.56,6.50,
COc1ccc(N(C)c2nc(C)nc3ccccc23)cc1[Se]C#N,7.31,7.47,7.23,7.28,7.14,7.33,
[2H]C([2H])([2H])c1nc(N(C)c2ccc([Se]C#N)cc2)c2ccccc2n1,8.15,8.00,7.68,7.96,7.85,7.96,
Cc1nc(N(C)c2ccc([Se]C#N)c(F)c2)c2ccccc2n1,8.40,7.70,7.43,8.22,7.89,8.10,
C[Se]c1ccc(N(C)c2nc(C)nc3ccccc23)cc1Cl,8.70,8.30,8.40,8.15,8.52,8.40,
Cc1nc(N(C)c2ccc([Se]C#N)c(C)c2)c2ccccc2n1,8.10,7.89,8.05,7.80,7.72,7.77,
